What was measured:
HEK-293T = experiment: Cytotoxicity against HEK293T cells at 10 uM after 48 hrs; assay type: cell-based; conditions: human
Summary of the method: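 HEK 293T cells incubated 48 h with compound at final 10 μM under the antiviral culture conditions, without virus. Viability read with a cell proliferation assay kit.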

[1] = tested on: Human immunodeficiency virus 1; experiment: Antiviral activity against wild type HIV1 infected in HEK293T cells transfected with plasmid VSV-G/pNL4-3.luc.R-E- assessed as inhibition of viral replication after 48 hrs by luciferase reporter gene assay; assay type: functional, organism-based, HEK-293T; conditions: Human immunodeficiency virus 1, HEK-293T, 48 h; read-out: IC50
Summary of the method: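 VSV-G-pseudotyped single-cycle virus: VSVG plasmid plus env-deficient pNL4-3.luc.R⁻E⁻ vector (wild type or RT-mutant) co-transfected into HEK 293T by calcium phosphate. Medium changed at 16 h, supernatant collected 48 h post-transfection, normalised by p24 ELISA to 0.2 ng p24/mL. HEK 293T targets seeded a day ahead; compound added 15 min before virus. Cells lysed 48 h post-infection, luciferase read. IC50 from dose–infectivity curves.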

[2] = Retention time of the compound by HPLC analysis; assay type: physicochemical

| Structure (SMILES) | Activity (HEK-293T) | IC50 [1] [nM] | Retention_time [2] [min] |
| --- | --- | --- | --- |
| COc1ccc(-c2nc(NCc3cc([N+](=O)[O-])ccc3O)sc2Cc2ccccc2)cc1 | Non-toxic | 5200 | 45.27 |
| COc1ccc(CNc2nc(-c3ccc(F)cc3)c(Cc3ccccc3)s2)cc1 | Non-toxic | 1210 | 33.02 |
| COc1ccc(-c2nc(NCc3c(Cl)cccc3Cl)sc2Cc2ccccc2)cc1 | Non-toxic | 7210 | 7.67 |
| COc1ccc(-c2nc(NCc3ccc([N+](=O)[O-])cc3)sc2Cc2ccccc2)cc1 | Non-toxic | 800 | 28.54 |
| COc1ccc(-c2nc(NCc3cccc(OC)c3)sc2Cc2ccccc2)cc1 | Non-toxic | 820 | 27.45 |
| COc1ccc(CNc2nc(-c3ccc(Cl)cc3Cl)c(Cc3ccccc3)s2)cc1 | Non-toxic | 140 | 53.29 |
| COc1ccc(CNc2nc(-c3ccc(OC)cc3)c(Cc3ccc(F)cc3)s2)cc1 | Non-toxic | > 10000 | 29.46 |
| COc1ccc(Nc2nc(-c3ccccc3)c(Cc3ccccc3OC)s2)cc1 | Non-toxic | > 10000 | 3.18 |
| COc1ccc(CNc2nc(-c3ccccc3)c(Cc3ccccc3)s2)cc1 | Non-toxic | 180 | 28.38 |
| CCN(CC)c1nc(-c2ccc(O)cc2)c(Cc2ccccc2)s1 | Non-toxic | 4400 | 19.11 |
| COc1ccc(-c2nc(NCc3ccc4ccccc4c3)sc2Cc2ccccc2)cc1 | Non-toxic | 960 | 72.49 |
| CCN(CC)c1nc(-c2ccc(OC)cc2)c(Cc2ccccc2)s1 | Non-toxic | 2300 | 29.77 |
| COc1ccc(-c2nc(NCc3ccc(O)c(OC)c3)sc2Cc2ccccc2)cc1 | Non-toxic | 330 | 14.86 |
| COc1ccc(-c2nc(NCc3cccnc3)sc2Cc2ccccc2)cc1 | Non-toxic | 4670 | 10.25 |
| COc1ccc(-c2nc(NCc3ccc(C#N)cc3)sc2Cc2ccccc2)cc1 | Non-toxic | 450 | 20.01 |
| COc1ccc(-c2nc(NCc3cc(OC)c(OC)c(OC)c3)sc2Cc2ccccc2)cc1 | Non-toxic | > 10000 | 17.16 |
| COc1ccc(CCNc2nc(-c3ccc(OC)cc3)c(Cc3ccccc3)s2)cc1 | Non-toxic | > 10000 | 36.91 |
| COc1ccc(CNc2nc(-c3ccc(OC)cc3)c(C)s2)cc1 | Non-toxic | 9590 | 13.3 |
| COc1ccc(-c2nc(NCc3ccccc3OC)sc2Cc2ccccc2)cc1 | Non-toxic | 6970 | 34.78 |
| COc1ccc(CNc2nc(-c3ccccc3)c(Cc3ccccc3OC)s2)cc1 | Non-toxic | 130 | 27.75 |
| COc1ccc(-c2nc(NCc3ccc(F)cc3)sc2Cc2ccccc2)cc1 | Non-toxic | 660 | 29.67 |
| COc1ccc(CNc2nc(-c3ccco3)c(Cc3ccccc3)s2)cc1 | Non-toxic | 700 | 19.97 |
| COc1ccc(CNc2nc(-c3ccc(OC)cc3)c(Cc3ccc(OC)cc3)s2)cc1 | Non-toxic | > 10000 | 26.12 |
| COc1ccc(-c2nc(NCc3cccc([N+](=O)[O-])c3)sc2Cc2ccccc2)cc1 | Non-toxic | 1470 | 27.61 |
| COc1ccc(-c2nc(NCc3ccco3)sc2Cc2ccccc2)cc1 | Non-toxic | 1000 | 19.65 |

— ChEMBL document CHEMBL3351628, “2,4,5-Trisubstituted thiazole derivatives: a novel and potent class of non-nucleoside inhibitors of wild type and mutant HIV-1 reverse transcriptase” (Eur J Med Chem, 2014)
